Assay results: ChEMBL document CHEMBL4665858, “New BODIPYs for photodynamic therapy (PDT): Synthesis and activity on human cancer cell lines” (Bioorg Med Chem, 2020)
Activity calls are given as the source filed them. The calls are words filed in the database; no cut-off is given here.

Experiments:
MCF7 [1] = experiment: Induction of apoptosis in human MCF7 cells assessed as increase in necrotic cells at antiproliferative IC50 preincubated for 24 hrs followed by irradiated with green LED for 2 hrs then incubated in dark for 24 hrs in drug free medium by PI staining based flow cytometric analysis; format: functional, cell-based
How it was run: (§1)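 PI-stained cells analyzed by flow cytometry (575 nm); apoptotic fraction taken from the sub-G1 peak in log-mode histograms. Untreated controls; 3–5 independent experiments.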

MCF7 [2] = experiment: Induction of apoptosis in human MCF7 cells assessed as increase in apoptotic incubated for 24 hrs by PI staining based flow cytometric analysis; format: functional, cell-based
HCT-116 [3] = experiment: Antiproliferative activity against human HCT116 cells assessed as reduction in cell viability preincubated for 24 hrs followed by irradiated with green LED for 2 hrs then incubated in dark for 24 hrs in drug free medium by MTT assay; format: functional, cell-based; settings: HCT-116, light or radiation study
How it was run: (§2)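 HCT116 and SKOV3 grown in DMEM, MCF7 in RPMI1640, all with 10% FBS. Cells attached 24 h, then exposed 24 h to BODIPY (0.1–200 nM) at 37 °C. Medium replaced by PBS and cells irradiated 2 h with green LED, then held 24 h in the dark in drug-free medium. MTT (2 mg/mL) added for 3 h; DMSO-dissolved formazan read by absorbance. IC50 from dose-response curves; 3–5 independent experiments.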

MCF7 [4] = experiment: Induction of ROS generation in human MCF7 cells at antiproliferative IC50 preincubated for 24 hrs followed by irradiated with green LED for 2 hrs then incubated in dark for 24 hrs in drug free medium by DCFH-DA dye based flow cytometry relative to control; format: functional, cell-based
MCF7 [5] = experiment: Antiproliferative activity against human MCF7 cells assessed as reduction in cell viability preincubated for 24 hrs followed by irradiated with green LED for 2 hrs then incubated in dark for 24 hrs in drug free medium by MTT assay; format: functional, cell-based; settings: MCF7, light or radiation study; how it was run: as §2
HCT-116 [6] = experiment: Induction of cell cycle arrest in human HCT116 cells assessed as cell cycle distribution at antiproliferative IC50 preincubated for 24 hrs followed by irradiated with green LED for 2 hrs then incubated in dark for 24 hrs in drug free medium by PI staining based flow cytometric analysis; format: functional
How it was run: (§3)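 DNA content measured by PI flow cytometry (575 nm) in linear mode to give cell-cycle phase distribution. Untreated controls; 3 independent experiments.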

HCT-116 [7] = experiment: Induction of ROS generation in human HCT116 cells at antiproliferative IC50 preincubated for 24 hrs followed by irradiated with green LED for 2 hrs then incubated in dark for 24 hrs in drug free medium by DCFH-DA dye based flow cytometry relative to control; format: functional, cell-based
HCT-116 [8] = experiment: Induction of apoptosis in human HCT116 cells assessed as increase in apoptotic incubated for 24 hrs by PI staining based flow cytometric analysis; format: functional, cell-based
SK-OV-3 [9] = experiment: Antimigratory activity against human SK-OV-3 cells assessed as open scratch wound at 0.75 nM incubated for 24 hrs by scratch wound healing based microscopic analysis; format: functional, cell-based
SK-OV-3 [10] = experiment: Induction of apoptosis in human SK-OV-3 cells assessed as increase in apoptotic cells at antiproliferative IC50 preincubated for 24 hrs followed by irradiated with green LED for 2 hrs then incubated in dark for 24 hrs in drug free medium by PI staining based flow cytometric analysis; format: functional, cell-based; how it was run: as §1
SK-OV-3 [11] = experiment: Antimigratory activity against human SK-OV-3 cells assessed as open scratch wound at 0.75 nM preincubated for 24 hrs followed by irradiated with green LED for 2 hrs then incubated in dark for 24 hrs in drug free medium by scratch wound healing based microscopic analysis (reference value: 8.68 +/- 0.58%); format: functional
SK-OV-3 [12] = experiment: Induction of apoptosis in human SK-OV-3 cells assessed as increase in necrotic cells at antiproliferative IC50 preincubated for 24 hrs followed by irradiated with green LED for 2 hrs then incubated in dark for 24 hrs in drug free medium by PI staining based flow cytometric analysis; format: functional, cell-based; how it was run: as §1
SK-OV-3 [13] = experiment: Antimigratory activity against human SK-OV-3 cells assessed as open scratch wound at 0.75 nM preincubated for 24 hrs followed by irradiated with green LED for 2 hrs measured immediately in drug free medium by scratch wound healing based microscopic analysis (Rvb 38.27 +/- 3.02%); format: functional
HCT-116 [14] = experiment: Induction of cell cycle arrest in human HCT116 cells assessed as cell cycle distribution at antiproliferative IC50 incubated for 24 hrs by PI staining based flow cytometric analysis; format: functional
SK-OV-3 [15] = experiment: Induction of cell cycle arrest in human SK-OV-3 cells assessed as accumulation at G1 phase at antiproliferative IC50 preincubated for 24 hrs followed by irradiated with green LED for 2 hrs then incubated in dark for 24 hrs in drug free medium by PI staining based flow cytometric analysis; format: functional; how it was run: as §3
MCF7 [16] = experiment: Induction of apoptosis in human MCF7 cells assessed as increase in apoptotic cells at antiproliferative IC50 preincubated for 24 hrs followed by irradiated with green LED for 2 hrs then incubated in dark for 24 hrs in drug free medium by PI staining based flow cytometric analysis; format: functional, cell-based; how it was run: as §1
SK-OV-3 [17] = experiment: Antiproliferative activity against human SK-OV-3 cells assessed as reduction in cell viability preincubated for 24 hrs followed by irradiated with green LED for 2 hrs then incubated in dark for 24 hrs in drug free medium by MTT assay; format: functional, cell-based; settings: SK-OV-3, light or radiation study; how it was run: as §2
MCF7 [18] = experiment: Induction of cell cycle arrest in human MCF7 cells assessed as cell cycle distribution at antiproliferative IC50 incubated for 24 hrs by PI staining based flow cytometric analysis; format: functional
SK-OV-3 [19] = experiment: Induction of ROS generation in human SK-OV-3 cells at antiproliferative IC50 preincubated for 24 hrs followed by irradiated with green LED for 2 hrs measured at the end of irradiation in drug free medium by DCFH-DA dye based flow cytometry relative to control
MCF7 [20] = experiment: Induction of cell cycle arrest in human MCF7 cells assessed as cell cycle distribution at antiproliferative IC50 preincubated for 24 hrs followed by irradiated with green LED for 2 hrs then incubated in dark for 24 hrs in drug free medium by PI staining based flow cytometric analysis; format: functional; how it was run: as §3
SK-OV-3 [21] = experiment: Antimigratory activity against human SK-OV-3 cells assessed as open scratch wound at 2.5 nM incubated for 24 hrs by scratch wound healing based microscopic analysis; format: functional, cell-based
HCT-116 [22] = experiment: Induction of cell cycle arrest in human HCT116 cells assessed as accumulation at G1 phase at antiproliferative IC50 preincubated for 24 hrs followed by irradiated with green LED for 2 hrs then incubated in dark for 24 hrs in drug free medium by PI staining based flow cytometric analysis; format: functional; how it was run: as §3
MCF7 [23] = experiment: Induction of cell cycle arrest in human MCF7 cells assessed as accumulation at G1 phase at antiproliferative IC50 preincubated for 24 hrs followed by irradiated with green LED for 2 hrs then incubated in dark for 24 hrs in drug free medium by PI staining based flow cytometric analysis; format: functional; how it was run: as §3
SK-OV-3 [24] = experiment: Induction of cell cycle arrest in human SK-OV-3 cells assessed as cell cycle distribution at antiproliferative IC50 preincubated for 24 hrs followed by irradiated with green LED for 2 hrs then incubated in dark for 24 hrs in drug free medium by PI staining based flow cytometric analysis; format: functional; how it was run: as §3
[25] = Drug uptake in human SK-OV-3 cells assessed as intracellular accumulation at 10 uM incubated for 24 hrs spectrophotometric analysis; format: ADME, cell-based; settings: sk-ov-3, 24 h
How it was run: (§4)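 Cells (3 × 10^6 per 75 cm² flask) grown 48 h, then exposed 24 h to BODIPY at 10 µM. Cells trypsinized and lysed in 0.1 M NaOH/1% SDS (5 × 10^6 cells/mL). Absorbance read at λmax; intracellular amount taken from a calibration curve prepared in SDS-lysed cells. 3–5 independent experiments.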

[26] = Drug uptake in human MCF7 cells assessed as intracellular accumulation at 10 uM incubated for 24 hrs spectrophotometric analysis; format: ADME, cell-based; settings: mcf7, 24 h; how it was run: as §4
SK-OV-3 [27] = experiment: Induction of cell cycle arrest in human SK-OV-3 cells assessed as cell cycle distribution at antiproliferative IC50 incubated for 24 hrs by PI staining based flow cytometric analysis; format: functional
SK-OV-3 [28] = experiment: Induction of apoptosis in human SK-OV-3 cells assessed as increase in apoptotic incubated for 24 hrs by PI staining based flow cytometric analysis; format: functional, cell-based
[29] = Drug uptake in human HCT116 cells assessed as intracellular accumulation at 10 uM incubated for 24 hrs spectrophotometric analysis; format: ADME, cell-based; settings: hct-116, 24 h; how it was run: as §4
SK-OV-3 [30] = experiment: Antimigratory activity against human SK-OV-3 cells assessed as open scratch wound at 2.5 nM preincubated for 24 hrs followed by irradiated with green LED for 2 hrs then incubated in dark for 24 hrs in drug free medium by scratch wound healing based microscopic analysis (reference value: 8.68 +/- 0.58%); format: functional
SK-OV-3 [31] = experiment: Antimigratory activity against human SK-OV-3 cells assessed as open scratch wound at 2.5 nM preincubated for 24 hrs followed by irradiated with green LED for 2 hrs measured immediately in drug free medium by scratch wound healing based microscopic analysis (Rvb 38.27 +/- 3.02%); format: functional

CC1=C(I)C(C)=[N+]2C1=C(c1ccc(OCCCCBr)cc1)c1c(C)c(I)c(C)n1[B-]2(F)F
Activity (MCF7 [1]): Active
Activity (MCF7 [2]): inactive
IC50 (HCT-116 [3]): 2 nM
Activity (MCF7 [4]): inactive
IC50 (MCF7 [5]): 6.88 nM
Activity (HCT-116 [6]): inactive
Activity (HCT-116 [7]): inactive
Activity (HCT-116 [8]): inactive
Activity (SK-OV-3 [9]): inactive
Activity (SK-OV-3 [10]): Active
Activity (SK-OV-3 [11]): 24.81%
Activity (SK-OV-3 [12]): Active
Activity (SK-OV-3 [13]): 35.19%
Activity (HCT-116 [14]): inactive
Activity (SK-OV-3 [15]): inactive
Activity (MCF7 [16]): Active
IC50 (SK-OV-3 [17]): 3.56 nM
Activity (MCF7 [18]): inactive
Activity (SK-OV-3 [19]): Active
Activity (MCF7 [20]): inactive
Activity (SK-OV-3 [21]): inactive
Activity (HCT-116 [22]): inactive
Activity (MCF7 [23]): inactive
Activity (SK-OV-3 [24]): inactive
Drug uptake [25]: Active
Drug uptake [26]: Active
Activity (SK-OV-3 [27]): inactive
Activity (SK-OV-3 [28]): inactive
Drug uptake [29]: Active

CC1=C(I)C(C)=[N+]2C1=C(c1ccc(OCCCCCCCCBr)cc1)c1c(C)c(I)c(C)n1[B-]2(F)F
Activity (MCF7 [1]): Active
Activity (MCF7 [2]): inactive
IC50 (HCT-116 [3]): 11.7 nM
Activity (MCF7 [4]): inactive
IC50 (MCF7 [5]): 23.1 nM
Activity (HCT-116 [6]): inactive
Activity (HCT-116 [7]): inactive
Activity (HCT-116 [8]): inactive
Activity (SK-OV-3 [9]): inactive
Activity (SK-OV-3 [10]): Active
Activity (SK-OV-3 [30]): 13.53%
Activity (SK-OV-3 [12]): Active
Activity (HCT-116 [14]): inactive
Activity (MCF7 [16]): Active
IC50 (SK-OV-3 [17]): 15.6 nM
Activity (MCF7 [18]): inactive
Activity (SK-OV-3 [31]): 37.71%
Activity (SK-OV-3 [19]): Active
Activity (MCF7 [20]): inactive
Activity (SK-OV-3 [21]): inactive
Activity (HCT-116 [22]): inactive
Activity (MCF7 [23]): inactive
Activity (SK-OV-3 [24]): inactive
Drug uptake [25]: Active
Drug uptake [26]: Active
Activity (SK-OV-3 [27]): inactive
Activity (SK-OV-3 [28]): inactive
Drug uptake [29]: Active
